# Experiments:
# Assay type in all cases: functional
# NCI-H322M = experiment: Growth inhibition of human NCI-H322M cells assessed as cell growth at 0.01 uM incubated for 48 hrs by sulforhodamine B assay relative to control; conditions: read-out: Activity
# SF-539 [1] = experiment: Growth inhibition of human SF-539 cells assessed as cell growth at 0.01 uM incubated for 48 hrs by sulforhodamine B assay relative to control; conditions: read-out: Activity
# UACC-257 [2] = experiment: Growth inhibition of human UACC-257 cells assessed as cell growth at 0.01 uM incubated for 48 hrs by sulforhodamine B assay relative to control; conditions: read-out: Activity
# A498 [3] = experiment: Growth inhibition of human A498 cells assessed as cell growth at 0.01 uM incubated for 48 hrs by sulforhodamine B assay relative to control; conditions: read-out: Activity
# Method in brief: (§1)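 NCI Developmental Therapeutics Program NCI60 panel. Compounds that were active in the 10 µM one-dose screen went on to dose–response testing. Growth at each concentration is expressed relative to untreated control (100%). GI50 (concentration giving 50% of maximal inhibition of proliferation) and TGI (concentration giving total growth inhibition) were derived from the curves.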
# Hs-578T = experiment: Growth inhibition of human Hs-578T cells assessed as cell growth at 0.01 uM incubated for 48 hrs by sulforhodamine B assay relative to control; conditions: read-out: Activity
# HOP-92 = experiment: Growth inhibition of human HOP-92 cells assessed as cell growth at 0.1 uM incubated for 48 hrs by sulforhodamine B assay relative to control; conditions: read-out: Activity
# HT-29 = experiment: Growth inhibition of human HT-29 cells assessed as cell growth at 0.1 uM incubated for 48 hrs by sulforhodamine B assay relative to control; conditions: read-out: Activity
# SF-295 [4] = experiment: Growth inhibition of human SF-295 cells assessed as cell growth at 0.1 uM incubated for 48 hrs by sulforhodamine B assay relative to control; conditions: read-out: Activity
# SF-539 [5] = experiment: Growth inhibition of human SF-539 cells assessed as cell growth at 0.1 uM incubated for 48 hrs by sulforhodamine B assay relative to control; conditions: read-out: Activity
# SNB-19 [6] = experiment: Growth inhibition of human SNB-19 cells assessed as cell growth at 0.1 uM incubated for 48 hrs by sulforhodamine B assay relative to control; conditions: read-out: Activity
# LOX IMVI = experiment: Growth inhibition of human LOX IMVI cells assessed as cell growth at 0.1 uM incubated for 48 hrs by sulforhodamine B assay relative to control; conditions: read-out: Activity
# M14 = experiment: Growth inhibition of human M14 cells assessed as cell growth at 0.1 uM incubated for 48 hrs by sulforhodamine B assay relative to control; conditions: read-out: Activity
# OVCAR-8 = experiment: Growth inhibition of human OVCAR-8 cells assessed as cell growth at 0.1 uM incubated for 48 hrs by sulforhodamine B assay relative to control; conditions: read-out: Activity
# T47D = experiment: Growth inhibition of human T47D cells assessed as cell growth at 0.1 uM incubated for 48 hrs by sulforhodamine B assay relative to control; conditions: read-out: Activity
# CCRF-CEM [7] = experiment: Growth inhibition of human CCRF-CEM cells assessed as cell growth at 1 uM incubated for 48 hrs by sulforhodamine B assay relative to control; conditions: read-out: Activity; method in brief: as §1
# COLO 205 [8] = experiment: Growth inhibition of human COLO 205 cells assessed as cell growth at 1 uM incubated for 48 hrs by sulforhodamine B assay relative to control; conditions: read-out: Activity; method in brief: as §1
# SNB-75 = experiment: Growth inhibition of human SNB-75 cells assessed as cell growth at 1 uM incubated for 48 hrs by sulforhodamine B assay relative to control; conditions: read-out: Activity
# UACC-257 [9] = experiment: Growth inhibition of human UACC-257 cells assessed as cell growth at 1 uM incubated for 48 hrs by sulforhodamine B assay relative to control; conditions: read-out: Activity
# IGROV-1 = experiment: Growth inhibition of human IGROV-1 cells assessed as cell growth at 1 uM incubated for 48 hrs by sulforhodamine B assay relative to control; conditions: read-out: Activity
# OVCAR-3 [10] = experiment: Growth inhibition of human OVCAR-3 cells assessed as cell growth at 1 uM incubated for 48 hrs by sulforhodamine B assay relative to control; conditions: read-out: Activity
# OVCAR-4 = experiment: Growth inhibition of human OVCAR-4 cells assessed as cell growth at 1 uM incubated for 48 hrs by sulforhodamine B assay relative to control; conditions: read-out: Activity
# SK-OV-3 = experiment: Growth inhibition of human SK-OV-3 cells assessed as cell growth at 1 uM incubated for 48 hrs by sulforhodamine B assay relative to control; conditions: read-out: Activity
# A498 [11] = experiment: Growth inhibition of human A498 cells assessed as cell growth at 1 uM incubated for 48 hrs by sulforhodamine B assay relative to control; conditions: read-out: Activity; method in brief: as §1
# DU-145 = experiment: Growth inhibition of human DU-145 cells assessed as cell growth at 1 uM incubated for 48 hrs by sulforhodamine B assay relative to control; conditions: read-out: Activity; method in brief: as §1
# MDA-MB-231 = experiment: Growth inhibition of human MDA-MB-231 cells assessed as cell growth at 1 uM incubated for 48 hrs by sulforhodamine B assay relative to control; conditions: read-out: Activity
# CCRF-CEM [12] = experiment: Growth inhibition of human CCRF-CEM cells assessed as cell growth at 100 uM incubated for 48 hrs by sulforhodamine B assay relative to control; conditions: read-out: Activity; method in brief: as §1
# NCI-H460 = experiment: Growth inhibition of human NCI-H460 cells assessed as cell growth at 100 uM incubated for 48 hrs by sulforhodamine B assay relative to control; conditions: read-out: Activity
# COLO 205 [13] = experiment: Growth inhibition of human COLO 205 cells assessed as cell growth at 100 uM incubated for 48 hrs by sulforhodamine B assay relative to control; conditions: read-out: Activity; method in brief: as §1
# SK-MEL-5 = experiment: Growth inhibition of human SK-MEL-5 cells assessed as cell growth at 100 uM incubated for 48 hrs by sulforhodamine B assay relative to control; conditions: read-out: Activity
# UO-31 = experiment: Growth inhibition of human UO-31 cells assessed as cell growth at 100 uM incubated for 48 hrs by sulforhodamine B assay relative to control; conditions: read-out: Activity
# A549 = experiment: Growth inhibition of human A549/ATCC cells incubated for 48 hrs by sulforhodamine B assay; conditions: for CC50: read-out: LC50 (the source's name); method in brief: as §1
# SF-295 [14] = experiment: Growth inhibition of human SF-295 cells incubated for 48 hrs by sulforhodamine B assay
# Method in brief: (§2)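 NCI DTP 60-line human tumour panel. Dose-response curves were run only for ligands active in the initial 10 µM screen. GI50 (concentration giving 50% of maximal inhibition of proliferation) and TGI (concentration giving total growth inhibition) were derived from these curves.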
# SNB-19 [15] = experiment: Growth inhibition of human SNB-19 cells incubated for 48 hrs by sulforhodamine B assay; method in brief: as §2
# OVCAR-3 [16] = experiment: Growth inhibition of human OVCAR-3 cells incubated for 48 hrs by sulforhodamine B assay; conditions: for CC50: read-out: LC50 (the source's name); method in brief: as §2
# 786-0 = experiment: Growth inhibition of human 786-0 cells incubated for 48 hrs by sulforhodamine B assay; conditions: for CC50: read-out: LC50 (the source's name); method in brief: as §1
# A498 [17] = experiment: Growth inhibition of human A498 cells incubated for 48 hrs by sulforhodamine B assay; conditions: for CC50: read-out: LC50 (the source's name); method in brief: as §1
# ACHN = experiment: Growth inhibition of human ACHN cells assessed as cell growth at 0.01 uM incubated for 48 hrs by sulforhodamine B assay relative to control; conditions: read-out: Activity
compound,measurement,setting,value
CN1CCc2nc3sc(C(N)=O)c(N)c3c(-c3cccs3)c2C1,growth at 0.01 µM,NCI-H322M,96%
same,growth at 0.01 µM,SF-539 [1],102%
same,growth at 0.01 µM,UACC-257 [2],97%
same,growth at 0.01 µM,A498 [3],97%
same,growth at 0.01 µM,Hs-578T,95%
same,growth at 0.1 µM,HOP-92,116%
same,growth at 0.1 µM,HT-29,104%
same,growth at 0.1 µM,SF-295 [4],103%
same,growth at 0.1 µM,SF-539 [5],104%
same,growth at 0.1 µM,SNB-19 [6],103%
same,growth at 0.1 µM,LOX IMVI,83%
same,growth at 0.1 µM,M14,111%
same,growth at 0.1 µM,OVCAR-8,96%
same,growth at 0.1 µM,T47D,94%
same,growth at 1 µM,CCRF-CEM [7],104%
same,growth at 1 µM,COLO 205 [8],69%
same,growth at 1 µM,SNB-75,99%
same,growth at 1 µM,UACC-257 [9],111%
same,growth at 1 µM,IGROV-1,129%
same,growth at 1 µM,OVCAR-3 [10],87%
same,growth at 1 µM,OVCAR-4,108%
same,growth at 1 µM,SK-OV-3,89%
same,growth at 1 µM,A498 [11],96%
same,growth at 1 µM,DU-145,108%
same,growth at 1 µM,MDA-MB-231,97%
same,growth at 100 µM,CCRF-CEM [12],7%
same,growth at 100 µM,NCI-H460,2%
same,growth at 100 µM,COLO 205 [13],-60%
same,growth at 100 µM,SK-MEL-5,-42%
same,growth at 100 µM,UO-31,6%
same,GI50,A549,3.37 µM
same,TGI,A549,> 100 µM
same,CC50,A549,> 100 µM
same,GI50,SF-295 [14],3.61 µM
same,LC50 (concentration killing 50% of cells),SF-295 [14],> 100 µM
same,TGI,SF-295 [14],> 100 µM
same,GI50,SNB-19 [15],4.34 µM
same,LC50,SNB-19 [15],> 100 µM
same,TGI,SNB-19 [15],> 100 µM
same,GI50,OVCAR-3 [16],2.16 µM
same,TGI,OVCAR-3 [16],6.23 µM
same,CC50,OVCAR-3 [16],> 100 µM
same,GI50,786-0,4.41 µM
same,TGI,786-0,> 100 µM
same,CC50,786-0,> 100 µM
same,GI50,A498 [17],2.58 µM
same,TGI,A498 [17],7.27 µM
same,CC50,A498 [17],> 100 µM
CCc1cccc(C)c1NC(=O)c1sc2nc3c(cc2c1N)C(=O)CCC3,growth at 0.01 µM,NCI-H322M,91%
same,growth at 0.01 µM,SF-539 [1],89%
same,growth at 0.01 µM,UACC-257 [2],93%
same,growth at 0.01 µM,A498 [3],80%
same,growth at 0.01 µM,ACHN,94%
same,growth at 0.01 µM,Hs-578T,93%
same,growth at 0.1 µM,HOP-92,70%
same,growth at 0.1 µM,SF-295 [4],85%
same,growth at 0.1 µM,SF-539 [5],89%
same,growth at 0.1 µM,SNB-19 [6],91%
same,growth at 0.1 µM,LOX IMVI,93%
same,growth at 0.1 µM,M14,92%
same,growth at 0.1 µM,OVCAR-8,97%
same,growth at 0.1 µM,T47D,91%
same,growth at 1 µM,CCRF-CEM [7],16%
same,growth at 1 µM,COLO 205 [8],-19%
same,growth at 1 µM,SNB-75,-2%
same,growth at 1 µM,UACC-257 [9],54%
same,growth at 1 µM,IGROV-1,59%
same,growth at 1 µM,OVCAR-3 [10],10%
same,growth at 1 µM,OVCAR-4,39%
same,growth at 1 µM,A498 [11],-16%
same,growth at 1 µM,DU-145,21%
same,growth at 1 µM,MDA-MB-231,51%
same,growth at 100 µM,CCRF-CEM [12],-11%
same,growth at 100 µM,NCI-H460,-33%
same,growth at 100 µM,COLO 205 [13],-31%
same,growth at 100 µM,SK-MEL-5,-78%
same,growth at 100 µM,UO-31,12%
same,GI50,A549,0.593 µM
same,TGI,A549,> 100 µM
same,CC50,A549,> 100 µM
same,GI50,SF-295 [14],0.276 µM
same,LC50 (concentration killing 50% of cells),SF-295 [14],> 100 µM
same,TGI,SF-295 [14],> 100 µM
same,GI50,SNB-19 [15],0.87 µM
same,LC50,SNB-19 [15],> 100 µM
same,TGI,SNB-19 [15],> 100 µM
same,GI50,OVCAR-3 [16],0.374 µM
same,TGI,OVCAR-3 [16],2.3 µM
same,CC50,OVCAR-3 [16],> 100 µM
same,GI50,786-0,0.542 µM
same,TGI,786-0,> 100 µM
same,CC50,786-0,> 100 µM
same,GI50,A498 [17],0.178 µM
same,TGI,A498 [17],0.665 µM
same,CC50,A498 [17],> 100 µM
